Experimental data: ChEMBL document CHEMBL2069218, “Water-soluble pyrazolo[4,3-e][1,2,4]triazolo[1,5-c]pyrimidines as human A₃ adenosine receptor antagonists” (J Med Chem, 2012)

What was measured:
Adenosine receptor A3 [1] = molecular target: T1, Adenosine receptor A3 (Homo sapiens, UniProt P0DMS8); experiment: Displacement of [3H]MRE-3008-F20 from human adenosine A3 receptor expressed in CHO cells after 120 mins by scintillation counter; assay type: cell-based
T1 sequence (P0DMS8 whole entry): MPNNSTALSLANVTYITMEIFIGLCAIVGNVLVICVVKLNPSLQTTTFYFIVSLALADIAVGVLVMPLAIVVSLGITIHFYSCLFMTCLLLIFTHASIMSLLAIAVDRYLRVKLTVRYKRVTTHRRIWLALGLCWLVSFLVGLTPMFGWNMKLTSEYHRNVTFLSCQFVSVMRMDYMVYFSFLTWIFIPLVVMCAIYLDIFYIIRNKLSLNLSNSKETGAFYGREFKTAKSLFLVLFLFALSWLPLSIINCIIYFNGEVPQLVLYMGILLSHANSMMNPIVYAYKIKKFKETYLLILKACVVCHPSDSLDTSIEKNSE

Adenosine receptor A3 [2] = molecular target: T1, Adenosine receptor A3; experiment: Antagonist activity at human adenosine A3 receptor expressed in CHO cells assessed as forskolin/C1-IB-MECA-induced inhibition of cAMP production; assay type: functional, cell-based
Method in brief: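 Intact CHO cells (1 × 10⁶/assay) expressing human A3, in buffer pH 7.4 with 2 IU/mL adenosine deaminase and Ro 20-1724. Preincubated 10 min at 37 °C. Forskolin 1 μM with Cl-IB-MECA 100 nM. Stopped with cold 6% TCA, cAMP measured by [³H]cAMP competition protein binding. IC50 by sigmoid nonlinear regression.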

Adenosine receptor A1 = molecular target: T2, Adenosine receptor A1 (Homo sapiens, UniProt P30542); experiment: Displacement of [3H]DPCPX from human adenosine A1 receptor expressed in CHO cells after 120 mins by scintillation counter; assay type: cell-based
T2 sequence (P30542 whole entry): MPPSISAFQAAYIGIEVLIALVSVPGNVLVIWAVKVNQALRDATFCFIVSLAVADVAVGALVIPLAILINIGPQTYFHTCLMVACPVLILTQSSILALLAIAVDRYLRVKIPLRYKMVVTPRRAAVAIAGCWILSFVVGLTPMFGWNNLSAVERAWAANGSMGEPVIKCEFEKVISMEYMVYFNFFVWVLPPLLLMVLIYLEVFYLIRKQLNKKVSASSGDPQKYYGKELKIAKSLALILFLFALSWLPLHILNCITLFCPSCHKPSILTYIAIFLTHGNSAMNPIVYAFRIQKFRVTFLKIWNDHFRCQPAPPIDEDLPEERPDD
Method in brief: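 Membranes from CHO cells expressing human A1 (50 μg protein), in 50 mM Tris-HCl pH 7.4, pretreated with adenosine deaminase 2 IU/mL. [³H]DPCPX 1 nM, 6–8 test concentrations, 120 min at 25 °C. Nonspecific binding with 1 μM DPCPX. GF/B filtration. Ki by Cheng–Prusoff.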

Adenosine receptor A2b = molecular target: T3, Adenosine receptor A2b (Homo sapiens, UniProt P29275); experiment: Antagonist activity at human adenosine A2B receptor expressed in CHO cells assessed as inhibition of NECA-induced cAMP production; assay type: functional, cell-based
T3 sequence (P29275 whole entry): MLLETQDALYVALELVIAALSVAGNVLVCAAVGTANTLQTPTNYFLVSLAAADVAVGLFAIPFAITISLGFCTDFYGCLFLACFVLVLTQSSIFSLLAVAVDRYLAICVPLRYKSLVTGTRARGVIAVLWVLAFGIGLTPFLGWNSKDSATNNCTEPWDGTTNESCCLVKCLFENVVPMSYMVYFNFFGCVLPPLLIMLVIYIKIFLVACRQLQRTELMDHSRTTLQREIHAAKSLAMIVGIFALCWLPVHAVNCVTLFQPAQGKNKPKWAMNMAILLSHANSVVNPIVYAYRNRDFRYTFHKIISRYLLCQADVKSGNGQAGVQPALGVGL
Method in brief: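 Intact CHO cells (1 × 10⁶/assay) expressing human A2B, in buffer pH 7.4 with 2 IU/mL adenosine deaminase and Ro 20-1724. Preincubated 10 min at 37 °C. NECA 100 nM stimulus. Stopped with cold 6% TCA, ether-extracted, cAMP measured by competition protein binding with [³H]cAMP. IC50 from sigmoid nonlinear regression.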

Adenosine receptor A2a = Adenosine receptor A2a (Homo sapiens, UniProt P29274); experiment: Displacement of [3H]ZM241385 from human adenosine A2A receptor expressed in CHO cells after 60 mins by scintillation counter; assay type: cell-based
Sequence of Adenosine receptor A2a (P29274 whole entry): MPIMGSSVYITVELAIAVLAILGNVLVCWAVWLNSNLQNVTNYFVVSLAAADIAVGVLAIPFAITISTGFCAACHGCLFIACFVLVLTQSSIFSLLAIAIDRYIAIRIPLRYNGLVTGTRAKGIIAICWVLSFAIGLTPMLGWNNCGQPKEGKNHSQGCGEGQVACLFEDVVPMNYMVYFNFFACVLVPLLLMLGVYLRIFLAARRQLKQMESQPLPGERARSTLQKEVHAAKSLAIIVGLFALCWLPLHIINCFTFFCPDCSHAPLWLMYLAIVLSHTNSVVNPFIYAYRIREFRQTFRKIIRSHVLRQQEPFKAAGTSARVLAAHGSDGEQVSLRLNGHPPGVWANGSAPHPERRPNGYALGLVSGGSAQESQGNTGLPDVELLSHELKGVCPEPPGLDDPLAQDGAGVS
Method in brief: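 Membranes from CHO cells expressing human A2A (50 μg protein), in 50 mM Tris-HCl, 10 mM MgCl2, pH 7.4, adenosine deaminase pretreated. [³H]ZM241385 2 nM, 6–8 concentrations, 60 min at 4 °C. Nonspecific binding with 1 μM ZM241385. Filtration, scintillation counting. Ki by Cheng–Prusoff. 3–4 experiments in duplicate.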

[3] = molecular target: Adenosine receptors; A1 & A3 (Homo sapiens) (UniProt P30542+P0DMS8); experiment: Selectivity ratio of Ki for human adenosine A1 receptor to Ki for human adenosine A3 receptor
[4] = Solubility of the compound in water at pH 7.4; assay type: physicochemical
Method in brief: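 Hydrochloride salts, solubility measured in phosphate-buffered saline at pH 7.4.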

Structure (SMILES)	Ki (Adenosine receptor A3 [1])	IC50 (Adenosine receptor A3 [2])	Ki (Adenosine receptor A1)	IC50 (Adenosine receptor A2b)	Ki (Adenosine receptor A2a)	Ratio Ki [3]	solubility [4]
Cn1cc2c(nc(NC(=O)NC3CCN(C(=O)NCc4ccc(F)cc4)CC3)n3nc(-c4ccco4)nc23)n1	4.9 nM	15 nM	408 nM	1040 nM	3260 nM	–	–
Cn1cc2c(nc(NC(=O)NC3CCN(Cc4ccccc4)CC3)n3nc(-c4ccco4)nc23)n1	30 nM	121 nM	703 nM	2060 nM	526 nM	–	–
Cn1cc2c(nc(NC(=O)NC3CCN(C(=O)NCCCc4ccccc4)CC3)n3nc(-c4ccco4)nc23)n1	14.5 nM	46 nM	112 nM	1540 nM	1640 nM	7.7	–
Cl.Cn1cc2c(nc(NC(=O)NC3CCN(CC4CCCCC4)CC3)n3nc(-c4ccco4)nc23)n1	9.7 nM	30 nM	3410 nM	> 5000 nM	> 5000 nM	351	8000 µg/mL
Cn1cc2c(nc(NC(=O)NC3CCN(Cc4ccc(F)cc4)CC3)n3nc(-c4ccco4)nc23)n1	24 nM	82 nM	1050 nM	> 5000 nM	> 5000 nM	–	–
Cn1cc2c(nc(NC(=O)NC3CCN(Cc4cccnc4)CC3)n3nc(-c4ccco4)nc23)n1	44 nM	180 nM	1330 nM	> 5000 nM	> 5000 nM	–	–
Cn1cc2c(nc(NC(=O)NC3CCN(Cc4ccncc4)CC3)n3nc(-c4ccco4)nc23)n1	39 nM	166 nM	1190 nM	> 5000 nM	> 5000 nM	–	–
Cn1cc2c(nc(NC(=O)NC3CCN(C(=O)NC4CCCCCC4)CC3)n3nc(-c4ccco4)nc23)n1	7.7 nM	26 nM	805 nM	> 5000 nM	> 5000 nM	–	–
CN1CCN(C(=O)N2CCC(NC(=O)Nc3nc4nn(C)cc4c4nc(-c5ccco5)nn34)CC2)CC1	31 nM	120 nM	1120 nM	2140 nM	1280 nM	–	–
Cn1cc2c(nc(NC(=O)NC3CCNCC3)n3nc(-c4ccco4)nc23)n1	65 nM	262 nM	> 5000 nM	2430 nM	> 5000 nM	–	–
Cc1ccc(CNC(=O)N2CCC(NC(=O)Nc3nc4nn(C)cc4c4nc(-c5ccco5)nn34)CC2)cc1	3.9 nM	12 nM	396 nM	2120 nM	2810 nM	–	–
CCOC(=O)CN1CCC(NC(=O)Nc2nc3nn(C)cc3c3nc(-c4ccco4)nn23)CC1	12.2 nM	41 nM	348 nM	> 5000 nM	1080 nM	–	–
Cn1cc2c(nc(NC(=O)NC3CCN(C(=O)Nc4ccncc4)CC3)n3nc(-c4ccco4)nc23)n1	21 nM	82 nM	1300 nM	3240 nM	1860 nM	–	–
Cn1cc2c(nc(NC(=O)NC3CCN(Cc4ccc(C#N)cc4)CC3)n3nc(-c4ccco4)nc23)n1	11.8 nM	40 nM	166 nM	> 5000 nM	2220 nM	14	–
C#CCN1CCC(NC(=O)Nc2nc3nn(C)cc3c3nc(-c4ccco4)nn23)CC1.Cl	–	–	–	–	–	–	8000 µg/mL
CC(C)NC(=O)N1CCC(NC(=O)Nc2nc3nn(C)cc3c3nc(-c4ccco4)nn23)CC1	9.8 nM	34 nM	1320 nM	> 5000 nM	> 5000 nM	–	–
Cc1ccc(CN2CCC(NC(=O)Nc3nc4nn(C)cc4c4nc(-c5ccco5)nn34)CC2)cc1	13.8 nM	50 nM	1480 nM	> 5000 nM	> 5000 nM	107	–
Cn1cc2c(nc(NC(=O)NC3CCN(C(=O)NC4CCCC4)CC3)n3nc(-c4ccco4)nc23)n1	9.3 nM	30 nM	744 nM	> 5000 nM	> 5000 nM	–	–
C=CCN1CCC(NC(=O)Nc2nc3nn(C)cc3c3nc(-c4ccco4)nn23)CC1	51 nM	212 nM	3360 nM	> 5000 nM	1420 nM	–	–

Other lines, results leading:

Ki (Adenosine receptor A3 [1])	IC50 (Adenosine receptor A3 [2])	Ki (Adenosine receptor A1)	IC50 (Adenosine receptor A2b)	Ki (Adenosine receptor A2a)	Ratio Ki [3]	solubility [4]	Structure (SMILES)
26 nM	91 nM	724 nM	> 5000 nM	> 5000 nM	–	–	Cn1cc2c(nc(NC(=O)NC3CCN(Cc4ccc(Cl)cc4)CC3)n3nc(-c4ccco4)nc23)n1
–	–	–	–	–	–	8000 µg/mL	Cl.Cn1cc2c(nc(NC(=O)NC3CCN(Cc4ccc(F)cc4)CC3)n3nc(-c4ccco4)nc23)n1
30 nM	116 nM	1500 nM	> 5000 nM	> 5000 nM	–	–	CCNC(=O)N1CCC(NC(=O)Nc2nc3nn(C)cc3c3nc(-c4ccco4)nn23)CC1
71 nM	301 nM	2790 nM	> 5000 nM	1190 nM	–	–	CCCN1CCC(NC(=O)Nc2nc3nn(C)cc3c3nc(-c4ccco4)nn23)CC1
13.3 nM	45 nM	1160 nM	> 5000 nM	> 5000 nM	87	–	COc1ccc(CN2CCC(NC(=O)Nc3nc4nn(C)cc4c4nc(-c5ccco5)nn34)CC2)cc1
253 nM	910 nM	> 5000 nM	> 5000 nM	> 5000 nM	–	–	CN1CCC(NC(=O)Nc2nc3nn(C)cc3c3nc(-c4ccco4)nn23)CC1
8.1 nM	29 nM	525 nM	1110 nM	> 5000 nM	–	–	Cn1cc2c(nc(NC(=O)NC3CCN(C(=O)NCc4ccccc4)CC3)n3nc(-c4ccco4)nc23)n1
–	–	–	–	–	–	< 100 µg/mL	Cl.Cn1cc2c(nc(NC(=O)Nc3ccncc3)n3nc(-c4ccco4)nc23)n1
10.4 nM	34 nM	635 nM	3240 nM	> 5000 nM	–	–	COc1ccc(CNC(=O)N2CCC(NC(=O)Nc3nc4nn(C)cc4c4nc(-c5ccco5)nn34)CC2)cc1
13.7 nM	44 nM	761 nM	> 5000 nM	> 5000 nM	–	–	Cn1cc2c(nc(NC(=O)NC3CCN(C(=O)NC4CCCCC4)CC3)n3nc(-c4ccco4)nc23)n1
25 nM	90 nM	614 nM	505 nM	1140 nM	–	–	Cn1cc2c(nc(NC(=O)NC3CCN(C(=O)NCc4ccc(Cl)cc4)CC3)n3nc(-c4ccco4)nc23)n1
12.4 nM	42 nM	371 nM	> 5000 nM	> 5000 nM	–	–	Cn1cc2c(nc(NC(=O)NC3CCN(Cc4ccc([N+](=O)[O-])cc4)CC3)n3nc(-c4ccco4)nc23)n1
6.8 nM	23 nM	182 nM	1760 nM	1840 nM	–	–	Cn1cc2c(nc(NC(=O)NC3CCN(C(=O)NCCc4ccccc4)CC3)n3nc(-c4ccco4)nc23)n1
–	–	–	–	–	–	15000 µg/mL	CN1CCC(NC(=O)Nc2nc3nn(C)cc3c3nc(-c4ccco4)nn23)CC1.Cl
25 nM	105 nM	802 nM	> 5000 nM	789 nM	–	–	C#CCN1CCC(NC(=O)Nc2nc3nn(C)cc3c3nc(-c4ccco4)nn23)CC1
